High-throughput results from PubChem BioAssay.
MITF act: increases MITF-driven TRPM1 promoter luciferase signal; SK-MEL-5 TRPM1-promoter luciferase, 24 h; % of positive control, neutral wells = 0; activation, % at 12.5 µM; hit rate 0.75% among 300,000;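 active = mean activation of at least 80% with every replicate also reaching 80%; inconclusive = mean reaches 80% but some replicate falls short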
Env fusion inh: blocks HIV Env-driven cell-cell fusion; hit rate 1.1% among 360,000; HeLa-JRFL Env/CEM21 cell fusion, luciferase; inhibition, % at 12.3 µM;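 active = mean replicate inhibition score of at least 50 and every replicate individually at or above 50; inconclusive = only one of the two criteria met; inactive = mean below 50 and not all replicates reaching 50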
Cneo AK release: Cryptococcus neoformans lysis via adenylate kinase release. C. neoformans lysis, adenylate kinase release luminescence, 4 h; normalised: neutral wells 0, clomiphene wells 100. lysis activity, % at 15 µM. hit rate 0.2% among 360,000. AID 651654;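 active = mean lysis activity across replicates of at least 80%, whatever share of replicates individually reach that level; inactive = mean lysis activity below 80%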
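Signal: Adenylate kinase release luminescence | Assay system: Log-phase Cryptococcus neoformans yeast cells | Input: Cells at 5 × 10^6 per mL | Buffer or medium: Fresh YPD growth medium | Compound: Single dose | Schedule: Static 4 h at 37 °C with compound, 1 h detection | Controls: Clomiphene | Read-out: Luminescence rise reflecting yeast cell lysis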
esBAF inh: inhibitors of esBAF chromatin remodeling in mouse ES cells; reporter increase, % at 12.5 µM; Bmi1-luciferase knock-in reporter, 24 h; 100% = twice the neutral-well signal; AID 602393; hit rate 2% among 350,000; in the data active = activation above about 40%; inconclusive = no clear call, values can overlap the other calls;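 also: a rise in the Bmi1 reporter signal indicates esBAF inhibition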
Wnt bcat act: activates Wnt/beta-catenin signaling in a reporter cell assay; activator, plate reader; activation, % at 9.35 µM; hit rate 1.2% among 300,000; in the data active = activation above about 30%, passing the limit was not always enough; inconclusive = no clear call, values can overlap the other calls
ERAP1 inh: blocks human ERAP1 aminopeptidase activity; Q9NZ08; recombinant ERAP1, Leu-AMC fluorescence, 60 min; inhibition, % at 10.7 µM; hit rate 0.15% among 340,000; AID 652197;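 active = mean replicate inhibition of at least 30%, or all replicates individually reaching that 30% level; inactive = mean below 30% and not every replicate reaching it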
Target sequence (Q9NZ08 whole entry, looked up): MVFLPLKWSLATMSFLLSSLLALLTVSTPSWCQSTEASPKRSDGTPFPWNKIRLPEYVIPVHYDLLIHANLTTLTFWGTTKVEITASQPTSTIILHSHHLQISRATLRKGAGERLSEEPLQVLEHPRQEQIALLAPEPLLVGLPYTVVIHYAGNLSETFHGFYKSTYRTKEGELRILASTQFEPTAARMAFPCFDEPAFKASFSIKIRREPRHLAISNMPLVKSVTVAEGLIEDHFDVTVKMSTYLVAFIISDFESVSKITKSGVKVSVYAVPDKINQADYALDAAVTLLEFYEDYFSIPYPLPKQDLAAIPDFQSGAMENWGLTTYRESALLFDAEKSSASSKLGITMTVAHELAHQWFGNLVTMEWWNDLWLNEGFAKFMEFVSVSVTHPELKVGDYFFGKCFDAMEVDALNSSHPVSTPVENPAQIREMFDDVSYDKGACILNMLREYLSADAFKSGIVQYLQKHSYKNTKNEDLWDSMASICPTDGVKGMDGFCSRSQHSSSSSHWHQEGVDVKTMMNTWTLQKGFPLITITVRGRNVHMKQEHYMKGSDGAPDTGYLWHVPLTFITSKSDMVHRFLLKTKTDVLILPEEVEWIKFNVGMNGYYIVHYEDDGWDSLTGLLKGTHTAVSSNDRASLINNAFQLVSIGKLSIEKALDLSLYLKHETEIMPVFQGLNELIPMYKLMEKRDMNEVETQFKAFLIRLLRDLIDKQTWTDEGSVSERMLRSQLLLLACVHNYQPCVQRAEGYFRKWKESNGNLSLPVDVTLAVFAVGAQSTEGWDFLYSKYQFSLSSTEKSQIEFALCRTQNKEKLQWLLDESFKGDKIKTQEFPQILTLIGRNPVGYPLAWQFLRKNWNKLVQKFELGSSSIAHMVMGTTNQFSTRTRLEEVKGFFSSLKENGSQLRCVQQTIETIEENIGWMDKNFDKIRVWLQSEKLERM
Hits are given with their value; – = inactive; ? = inconclusive; · = no result shown; [ ] = another dose, or the depositor's remark. Only some compounds are listed: those with a hit (about 3.5% of all), similar ones and a draw of the others.

SMILES	MITF act	Env fusion inh	Cneo AK release	esBAF inh	Wnt bcat act	ERAP1 inh
CN(C)C(=O)c1cccc(-c2ccc3c(c2)[C@H]2[C@H](CCN2Cc2nccs2)[C@H](CO)N3)c1	·	·	–	–	·	–
Cc1cc(C)nc(Nc2n[nH]c(-c3ccc(N)cc3)n2)n1	·	–	–	–	47	·
C[C@@H]1CN([C@@H](C)CO)C(=O)c2cccc(N(C)C)c2O[C@@H]1CN(C)S(=O)(=O)c1cccs1	·	–	–	–	·	–
CCCC#Cc1ccc2c(c1)O[C@H](CN(C)S(=O)(=O)c1cccc(F)c1)[C@H](C)CN([C@H](C)CO)S2(=O)=O	·	–	–	–	·	–
COc1cc(C=NNc2ccccc2)ccc1OC(=O)c1ccccc1	·	–	–	41	–	–
CN1CCc2c(sc(NC(=O)c3ccc([N+](=O)[O-])o3)c2C(N)=O)C1	–	72	–	–	–	–
CCOC(=O)N1CCC(NC(=O)c2cc3sccc3n2CC)CC1	–	·	–	–	–	–
Cc1ccc(N/N=C2\CS(=O)(=O)N(C)c3ccsc32)cc1	–	–	–	59	–	–
CC(=O)Nc1cccc(NC(=O)Nc2cccc(F)c2)c1	–	–	·	·	–	–
COc1ccc(NC(=S)c2ccc(N(C)C)cc2)cc1	–	–	·	·	·	·
COc1ccccc1/C=C1\SC(=S)N(CCC(=O)Nc2cccc(O)c2)C1=O	·	70	–	–	–	–
Cc1cc(C(=O)Nc2cccc3c2O[C@@H](CN(C)C(=O)Nc2ccc(F)cc2)[C@@H](C)CN([C@@H](C)CO)C3=O)n(C)n1	·	·	–	–	·	–
COc1cccc(N(C(=O)Cc2cccs2)C(C(=O)NC2CCCC2)c2ccncc2)c1 (centres undefined)	–	–	–	52	–	–
CC(C)C(=O)NNc1nc2ccccc2s1	–	·	–	92.1	–	–
CCCN1C[C@H](C)[C@H](OC)CN(C)C(=O)c2ccc(NC(=O)CC)cc2OC[C@H]1C	·	·	·	–	·	·
CCCC#Cc1ccc2c(c1)[C@H]1[C@H](CCN1S(=O)(=O)c1ccc(C)cc1)[C@H](CO)N2C	·	·	–	–	·	–
Cc1ccc(NC(=O)CN(C)S(=O)(=O)c2cccs2)cc1C	–	·	–	98.3	–	–
CC(C)CC(=O)NC(=S)Nc1ccc(Cl)cn1	–	–	–	48.6	–	–
O=C(CCc1nnc(C2CCCCC2)o1)N1CCN(c2ccccc2F)CC1	–	–	·	·	33	–
COc1ccc(/C=C2\SC(=O)N(CCNC(=O)C3CSC4(C)CCC(=O)N34)C2=O)cc1 (centres undefined)	–	–	–	·	–	–
COCC(=O)N1[C@@H](CO)[C@@H]2c3ccccc3N(C(=O)C3CC3)C[C@@H]21	·	·	–	–	·	–
Cc1noc(C)c1NC(=O)N[C@H]1CC[C@H](CC(=O)N2CCCCC2)O[C@H]1CO	·	–	–	–	·	–
Cc1scc(C(=O)N/N=C/c2ccc(Cl)s2)c1C	–	·	–	·	58	–
C[C@@H]1CCCCO[C@H](CN(C)C(=O)CCC(F)(F)F)[C@H](C)CN([C@H](C)CO)C(=O)c2cc(NC(=O)CCC(F)(F)F)ccc2O1	·	87[16.7 µM]	–	–	·	–
CC[C@@]12C(=O)N(c3cccc(Cl)c3)C(=O)N1[C@H](c1cccc(C)c1)[C@@H]1C(=O)N(Cc3ccccc3)C(=O)[C@@H]12	·	–	–	–	–	–
SMILES	MITF act	Env fusion inh	Cneo AK release	esBAF inh	Wnt bcat act	ERAP1 inh
O=S(=O)(N[C@@H]1CCCN(Cc2ccc(OCCO)cc2)C1)c1cccc2cccnc12	·	–	–	·	·	–
Cc1ccc(/C=N/n2c(-c3ccccc3)n[nH]c2=S)cc1	·	–	–	–	–	–
CCN1[C@@H]2Cn3c(ccc(-c4ccc(F)cc4)c3=O)[C@H]1[C@@H](C(=O)Nc1ccccc1)[C@@H]2CO	·	–	·	·	·	–
COc1ccc(C(=O)COC(=O)c2cccs2)cc1	–	–	–	68	54	–
Cc1ccc(O)c(N=Nc2ccccc2)n1	–	–	–	63	41	–
CC(C)NC(=O)Nc1ccc2c(c1)C(=O)N([C@H](C)CO)C[C@@H](C)[C@@H](CN(C)C(=O)CCC(F)(F)F)OCCCC[C@@H](C)O2	·	79[16.7 µM]	–	·	·	–
CC(=O)Nc1ccc2c(c1)-c1ccc(F)cc1C2	–	–	·	·	–	–
C[C@H](CO)N1C[C@H](C)[C@@H](CN(C)Cc2cncnc2)Oc2cc(/C=C/c3ccccc3)ccc2S1(=O)=O	·	–	–	–	·	–
